Experimental data reported in ChEMBL document CHEMBL1149778, “Synthesis of some novel 2,4-disubstituted thiazoles as possible antimicrobial agents” (2008).
≈ marks a conversion by molar mass, not a printed value.

Tests used:
Staphylococcus aureus [1] = test: Antibacterial activity against Staphylococcus aureus ATTC 25923 after 16 to 18 hrs by serial plate dilution method; format: functional
Method in brief: (§1)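 MIC by broth serial dilution: compound serially diluted in Mueller-Hinton broth, tubes adjusted to […] with phosphate buffer. Standardized bacterial suspension inoculated, incubated 16-18 h at 37 °C. MIC read as the lowest concentration with no visible growth.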

Staphylococcus aureus [2] = test: Antibacterial activity against Staphylococcus aureus ATTC 25923 assessed as zone of inhibition after 16 to 18 hrs by serial plate dilution method; format: functional
Method in brief: (§2)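 Agar well diffusion: 20 ml agar per dish seeded with bacterial suspension, excess decanted, dishes held 1 h at 37 °C. Wells punched, compounds in DMSO added at their MIC levels, DMSO wells as control. Zone of inhibition measured.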

Bacillus subtilis [3] = test: Antibacterial activity against Bacillus subtilis after 16 to 18 hrs by serial plate dilution method; format: functional; method in brief: as §1
Aspergillus fumigatus [4] = test: Antifungal activity against Aspergillus fumigatus NCIM No.902 by serial plate dilution method; format: functional
Escherichia coli [5] = test: Antibacterial activity against Escherichia coli ATTC 25922 after 16 to 18 hrs by serial plate dilution method; format: functional; settings: ATCC25922; method in brief: as §1
Pseudomonas aeruginosa [6] = test: Antibacterial activity against Pseudomonas aeruginosa ATTC 27853 after 16 to 18 hrs by serial plate dilution method; format: functional; settings: ATCC27853; method in brief: as §1
Aspergillus fumigatus [7] = test: Antifungal activity against Aspergillus fumigatus NCIM No.902 assessed as zone of inhibition by serial plate dilution method; format: functional
Method in brief: (§3)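 Sabouraud agar (peptone, D-glucose, agar; pH 5.7), 20 ml per dish, lawned with a saline spore suspension from a loopful of fungus. Excess decanted, plates dried 1 h at 37 °C. Wells punched and compounds in DMSO added, DMSO as control. Triplicate plates, 37 °C for 3-4 days; inhibition-zone diameter measured.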

Aspergillus flavus [8] = test: Antifungal activity against Aspergillus flavus NCIM No.524 by serial plate dilution method; format: functional
Escherichia coli [9] = test: Antibacterial activity against Escherichia coli ATTC 25922 assessed as zone of inhibition after 16 to 18 hrs by serial plate dilution method; format: functional, ATCC25922; method in brief: as §2
Aspergillus flavus [10] = test: Antifungal activity against Aspergillus flavus NCIM No.524 assessed as zone of inhibition by serial plate dilution method; format: functional; method in brief: as §3
Talaromyces marneffei [11] = test: Antifungal activity against Penicillium marneffei by serial plate dilution method; format: functional
Pseudomonas aeruginosa [12] = test: Antibacterial activity against Pseudomonas aeruginosa ATTC 27853 assessed as zone of inhibition after 16 to 18 hrs by serial plate dilution method; format: functional, ATCC27853; method in brief: as §2
[13] = tested on: Trichophyton mentagrophytes; test: Antifungal activity against Trichophyton mentagrophytes by serial plate dilution method; format: functional
Talaromyces marneffei [14] = test: Antifungal activity against Penicillium marneffei assessed as zone of inhibition by serial plate dilution method; format: functional; method in brief: as §3
Bacillus subtilis [15] = test: Antibacterial activity against Bacillus subtilis assessed as zone of inhibition after 16 to 18 hrs by serial plate dilution method; format: functional; method in brief: as §2
[16] = tested on: Trichophyton mentagrophytes; test: Antifungal activity against Trichophyton mentagrophytes assessed as zone of inhibition by serial plate dilution method; format: functional; method in brief: as §3

Compound	MIC (Staphylococcus aureus [1]) [µg/mL]	MIC (Bacillus subtilis [3]) [µg/mL]	MIC (Aspergillus fumigatus [4]) [µg/mL]	MIC (Escherichia coli [5]) [µg/mL]	MIC (Pseudomonas aeruginosa [6]) [µg/mL]	MIC (Aspergillus flavus [8]) [µg/mL]	MIC (Talaromyces marneffei [11]) [µg/mL]	MIC [13] [µg/mL]	inhibition zone (IZ) (Staphylococcus aureus [2]) [mm]	inhibition zone (IZ) (Aspergillus fumigatus [7]) [mm]	inhibition zone (IZ) (Escherichia coli [9]) [mm]	inhibition zone (IZ) (Aspergillus flavus [10]) [mm]	inhibition zone (IZ) (Pseudomonas aeruginosa [12]) [mm]	inhibition zone (IZ) (Talaromyces marneffei [14]) [mm]	inhibition zone (IZ) (Bacillus subtilis [15]) [mm]	inhibition zone (IZ) [16] [mm]
CN1CCN(Cc2csc(-c3cc(Cl)cc(Cl)c3Cl)n2)CC1	6.25 (≈ 16.6 µM)	6.25 (≈ 16.6 µM)	6.25 (≈ 16.6 µM)	6.25 (≈ 16.6 µM)	6.25 (≈ 16.6 µM)	25 (≈ 66.4 µM)	25 (≈ 66.4 µM)	6.25 (≈ 16.6 µM)	16	16	16	<10	16	<10	16	16
COc1ccc(-c2csc(-c3cc(Cl)cc(Cl)c3Cl)n2)cc1	12.5 (≈ 33.7 µM)	12.5 (≈ 33.7 µM)	25 (≈ 67.4 µM)	6.25 (≈ 16.9 µM)	12.5 (≈ 33.7 µM)	25 (≈ 67.4 µM)	25 (≈ 67.4 µM)	25 (≈ 67.4 µM)	11	<10	16	<10	11	<10	11	<10
O=C(O)c1cn(C2CC2)c2cc(N3CCNCC3)c(F)cc2c1=O [CIPROFLOXACIN]		1.56 (≈ 4.71 µM)							16		16		16		21	
Clc1cc(Cl)c(Cl)c(-c2nc(-c3cccnc3)cs2)c1	12.5 (≈ 36.6 µM)	12.5 (≈ 36.6 µM)	6.25 (≈ 18.3 µM)	12.5 (≈ 36.6 µM)	25 (≈ 73.2 µM)	6.25 (≈ 18.3 µM)	6.25 (≈ 18.3 µM)	6.25 (≈ 18.3 µM)	11	16	11	16	<10	16	11	16
Cc1cc(C2CCCCC2)n(O)c(=O)c1.NCCO [CICLOPIROX OLAMINE]			6.25			6.25	6.25	6.25		16		16		16		16
O=[N+]([O-])c1ccc(-c2csc(-c3cc(Cl)cc(Cl)c3Cl)n2)cc1	12.5 (≈ 32.4 µM)	25 (≈ 64.8 µM)	12.5 (≈ 32.4 µM)	6.25 (≈ 16.2 µM)	6.25 (≈ 16.2 µM)	12.5 (≈ 32.4 µM)	25 (≈ 64.8 µM)	25 (≈ 64.8 µM)	11	11	16	11	16	<10	<10	<10
CSc1ccc(-c2csc(-c3cc(Cl)cc(Cl)c3Cl)n2)cc1	6.25 (≈ 16.2 µM)	6.25 (≈ 16.2 µM)	12.5 (≈ 32.3 µM)	6.25 (≈ 16.2 µM)	6.25 (≈ 16.2 µM)	12.5 (≈ 32.3 µM)	25 (≈ 64.6 µM)	12.5 (≈ 32.3 µM)	16	11	16	11	16	<10	16	11
Clc1cc(Cl)c(Cl)c(-c2nc(CN3CCOCC3)cs2)c1	12.5 (≈ 34.4 µM)	12.5 (≈ 34.4 µM)	25 (≈ 68.7 µM)	12.5 (≈ 34.4 µM)	25 (≈ 68.7 µM)	25 (≈ 68.7 µM)	12.5 (≈ 34.4 µM)	25 (≈ 68.7 µM)	11	<10	11	<10	<10	11	11	<10
Cc1cc(C)nc(SCc2csc(-c3cc(Cl)cc(Cl)c3Cl)n2)n1	6.25 (≈ 15 µM)	6.25 (≈ 15 µM)	25 (≈ 60 µM)	6.25 (≈ 15 µM)	6.25 (≈ 15 µM)	6.25 (≈ 15 µM)	6.25 (≈ 15 µM)	25 (≈ 60 µM)	16	<10	16	16	16	16	16	<10
Clc1cc(Cl)c(Cl)c(-c2nc(CN3CCCCC3)cs2)c1	6.25 (≈ 17.3 µM)	6.25 (≈ 17.3 µM)	25 (≈ 69.1 µM)	25 (≈ 69.1 µM)	12.5 (≈ 34.6 µM)	25 (≈ 69.1 µM)	25 (≈ 69.1 µM)	25 (≈ 69.1 µM)	16	<10	<10	<10	11	<10	16	<10

More lines, main results first:

MIC (Staphylococcus aureus [1]) [µg/mL]	MIC (Bacillus subtilis [3]) [µg/mL]	MIC (Aspergillus fumigatus [4]) [µg/mL]	MIC (Escherichia coli [5]) [µg/mL]	MIC (Pseudomonas aeruginosa [6]) [µg/mL]	MIC (Aspergillus flavus [8]) [µg/mL]	MIC (Talaromyces marneffei [11]) [µg/mL]	MIC [13] [µg/mL]	Compound	inhibition zone (IZ) (Staphylococcus aureus [2]) [mm]	inhibition zone (IZ) (Aspergillus fumigatus [7]) [mm]	inhibition zone (IZ) (Escherichia coli [9]) [mm]	inhibition zone (IZ) (Aspergillus flavus [10]) [mm]	inhibition zone (IZ) (Pseudomonas aeruginosa [12]) [mm]	inhibition zone (IZ) (Talaromyces marneffei [14]) [mm]	inhibition zone (IZ) (Bacillus subtilis [15]) [mm]	inhibition zone (IZ) [16] [mm]
25 (≈ 59.9 µM)	25 (≈ 59.9 µM)	12.5 (≈ 30 µM)	12.5 (≈ 30 µM)	25 (≈ 59.9 µM)	12.5 (≈ 30 µM)	12.5 (≈ 30 µM)	12.5 (≈ 30 µM)	Clc1ccc(-c2csc(N/N=C/c3cc(Cl)cc(Cl)c3Cl)n2)cc1	<10	11	11	11	<10	11	<10	11
12.5 (≈ 33.3 µM)	25 (≈ 66.6 µM)	6.25 (≈ 16.7 µM)	6.25 (≈ 16.7 µM)	6.25 (≈ 16.7 µM)	25 (≈ 66.6 µM)	25 (≈ 66.6 µM)	6.25 (≈ 16.7 µM)	Clc1ccc(-c2csc(-c3cc(Cl)cc(Cl)c3Cl)n2)cc1	11	16	16	<10	16	<10	<10	16
6.25 (≈ 14.1 µM)	6.25 (≈ 14.1 µM)	12.5 (≈ 28.3 µM)	6.25 (≈ 14.1 µM)	6.25 (≈ 14.1 µM)	12.5 (≈ 28.3 µM)	12.5 (≈ 28.3 µM)	12.5 (≈ 28.3 µM)	NC(=O)c1cc(-c2csc(N/N=C/c3cc(Cl)cc(Cl)c3Cl)n2)ccc1O	16	11	16	11	16	11	16	11
6.25 (≈ 14.6 µM)	6.25 (≈ 14.6 µM)	25 (≈ 58.5 µM)	25 (≈ 58.5 µM)	25 (≈ 58.5 µM)	25 (≈ 58.5 µM)	25 (≈ 58.5 µM)	25 (≈ 58.5 µM)	O=[N+]([O-])c1ccc(-c2csc(N/N=C/c3cc(Cl)cc(Cl)c3Cl)n2)cc1	16	<10	<10	<10	<10	<10	16	<10
25 (≈ 60.6 µM)	25 (≈ 60.6 µM)	25 (≈ 60.6 µM)	25 (≈ 60.6 µM)	25 (≈ 60.6 µM)	25 (≈ 60.6 µM)	25 (≈ 60.6 µM)	12.5 (≈ 30.3 µM)	COc1ccc(-c2csc(N/N=C/c3cc(Cl)cc(Cl)c3Cl)n2)cc1	<10	<10	<10	<10	<10	<10	<10	11
6.25 (≈ 13.6 µM)	6.25 (≈ 13.6 µM)	6.25 (≈ 13.6 µM)	25 (≈ 54.5 µM)	25 (≈ 54.5 µM)	6.25 (≈ 13.6 µM)	6.25 (≈ 13.6 µM)	6.25 (≈ 13.6 µM)	Clc1cc(Cl)c(Cl)c(/C=N/Nc2nc(-c3ccc(-c4ccccc4)cc3)cs2)c1	16	16	<10	16	<10	16	16	16
